In ChEMBL document CHEMBL1136012, “Synthesis and structure-activity relationships of novel 7-substituted 1,4-dihydro-4-oxo-1-(2-thiazolyl)-1,8-naphthyridine-3-carboxylic acids as antitumor agents. Part 1” (J Med Chem, 2002):

Key:
P388 [1] = experiment: Cytotoxic activity of compound against Murine P388 Leukemia; type: functional, cell-based, Mus musculus
Outline: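 Murine P388 cells were cultured in EMEM with 10% FBS, 2 mM glutamine, 50 units/mL penicillin and 50 μg/mL streptomycin. They were seeded at (1–2) × 10^4 cells/mL without preincubation and exposed to varying concentrations for 72 h at 37 °C, 5% CO2. MTT was then added for 4 h, formazan dissolved in DMSO and read at 570/690 nm.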

P388 [2] = experiment: In vitro antitumor activity of compound against P388 leukemia cells at a dose of […] mg/kg; type: functional, Mus musculus; design: concentration or dose not given beside the values
P388 [3] = experiment: […] antitumor activity of compound against P388 leukemia cells at a dose of 3.13 mg/kg; type: functional, Mus musculus
Outline: (§1)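 In vivo study: BDF1 mice received 10^6 P388 leukemia cells ip as diluted ascites fluid. Test compounds were suspended in 0.4% CMC and given ip on days 1 and 5 after implantation, with seven mice per group. The endpoint is T/C% = median survival time of the treated group / median survival time of controls × 100.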

P388 [4] = experiment: […] antitumor activity of compound against P388 leukemia cells at a dose of 50 mg/kg; type: functional, Mus musculus; outline: as §1
[5] = Mus musculus, P388, read-out: IC50

| Compound | IC50 (P388 [1]; [5]) [µg/mL] | further results |
| --- | --- | --- |
| Cl.NCCSc1nc2c(cc1F)c(=O)c(C(=O)O)cn2-c1nccs1 | > 10 | – |
| Cl.O=C(O)c1cn(-c2nccs2)c2nc(N3CC[C@H](O)C3)c(F)cc2c1=O | 0.02 | – |
| Cl.NCC1CN(c2nc3c(cc2F)c(=O)c(C(=O)O)cn3-c2nccs2)C[C@H]1Cl (stereo partly specified) | 0.156 | – |
| Cc1cc(-n2cc(C(=O)O)c(=O)c3cc(F)c(N4CCC(N)C4)nc32)on1.Cl (stereo unspecified) | 0.58 | – |
| Cl.O=C(O)c1cn(-c2nccs2)c2nc(N3CCCC3)c(F)cc2c1=O | 0.08 | – |
| Cl.NC1CCN(c2nc3c(cc2F)c(=O)c(C(=O)O)cn3-c2nccs2)CC1 | 1.63 | – |
| CO[C@@H]1CN(c2nc3c(cc2F)c(=O)c(C(=O)O)cn3-c2nccs2)C[C@@H]1N.Cl | 0.084 | – |
| Cl.N[C@H]1CN(c2nc3c(cc2F)c(=O)c(C(=O)O)cn3-c2nccs2)C[C@@H]1O | 2.09 | – |
| Cl.NC1C=CC[C@H]2CN(c3nc4c(cc3F)c(=O)c(C(=O)O)cn4-c3nccs3)C[C@@H]12 (stereo partly specified) | 0.15 | – |
| CN(C)C1CCN(c2nc3c(cc2F)c(=O)c(C(=O)O)cn3-c2nccs2)C1.Cl (stereo unspecified) | 0.057 | T/C (P388 [2]): 175%; T/C (P388 [3]): 138%; T/C (P388 [4]): 225% |
| Cl.NC1CCN(c2nc3c(cc2F)c(=O)c(C(=O)O)nn3-c2nccs2)C1 (stereo unspecified) | > 10 | – |
| Cl.NCCNc1nc2c(cc1F)c(=O)c(C(=O)O)cn2-c1nccs1 | > 10 | – |
| CO[C@@H]1CN(c2nc3c(cc2F)c(=O)c(C(=O)O)cn3-c2nccs2)C[C@H]1N.Cl | 0.068 | – |
| Cl.O=C(O)c1cn(-c2nccs2)c2nc(N3CCSCC3)c(F)cc2c1=O | 1.74 | – |
| Cl.N[C@@H]1CCN(c2nc3c(cc2F)c(=O)c(C(=O)O)cn3-c2nccs2)C1 | 0.016 | – |
| CO[C@H]1CN(c2nc3c(cc2F)c(=O)c(C(=O)O)cn3-c2nccs2)C[C@@H]1N.Cl (stereo in doubt; (S,S)-43j) | – | IC50 (P388 [1]; p388): 0.023 µg/mL |
| Cl.NC1CCN(c2nc3c(cc2F)c(=O)c(C(=O)O)cn3-c2cccs2)C1 (stereo unspecified) | 1.2 | – |
| Cc1csc(-n2cc(C(=O)O)c(=O)c3cc(F)c(N4CCC(N)C4)nc32)n1.Cl (stereo unspecified) | 0.051 | – |
| Cl.NC1CCN(c2nc3c(cc2F)c(=O)c(C(=O)O)cn3-c2nc(-c3ccccc3)cs2)C1 (stereo unspecified) | 0.052 | – |
| C[C@H]1CN(c2nc3c(cc2F)c(=O)c(C(=O)O)cn3-c2nccs2)C[C@@H]1N.Cl | 0.011 | T/C (P388 [2]): 175%; T/C (P388 [3]): 138%; T/C (P388 [4]): 238% |
| Cl.NC1CCN(c2ncc3c(=O)c(C(=O)O)cn(-c4nccs4)c3n2)C1 (stereo unspecified) | 0.047 | – |
| Cl.NCC1=CCN(c2nc3c(cc2F)c(=O)c(C(=O)O)cn3-c2nccs2)C1 | 0.084 | – |
| Cl.N[C@H]1CCN(c2nc3c(cc2F)c(=O)c(C(=O)O)cn3-c2nccs2)C1 | 0.028 | – |
| Cl.NC1CCN(c2nc3c(cc2F)c(=O)c(C(=O)O)cn3-c2nc3ccccc3s2)C1 (stereo unspecified) | 0.049 | – |
| Cl.NC1CCN(c2nc3c(cc2F)c(=O)c(C(=O)O)cn3-c2ccc(F)cc2)C1 (stereo unspecified) | 2.1 | – |
| Cl.NC1CCN(c2nc3c(cc2F)c(=O)c(C(=O)O)cn3-c2ccccn2)C1 (stereo unspecified) | > 10 | – |
| COc1cnc(-n2cc(C(=O)O)c(=O)c3cc(F)c(N4CCC(N)C4)nc32)s1.Cl (stereo unspecified) | 0.35 | – |
| Cl.NC1CCN(c2nc3c(cc2F)c(=O)c(C(=O)O)cn3-c2ncc(Br)s2)C1 (stereo unspecified) | 0.085 | – |
| Cl.NCC1CCN(c2nc3c(cc2F)c(=O)c(C(=O)O)cn3-c2nccs2)C1 (stereo unspecified) | 0.101 | – |
| Cl.NC1CCN(c2nc3c(cc2F)c(=O)c(C(=O)O)cn3-c2ncc(Cl)s2)C1 (stereo unspecified) | 0.094 | – |
